Converted amounts (≈) assume the structure as drawn.
Key:
[1] = Antitumor activity against mouse S180A allografted in ICR mouse assessed as tumor growth at 25 mg/kg, ip qd for 5 days measured on day 7 relative to control; format: functional; details: route intraperitoneal
How it was run: (§1)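 Ascites Sarcoma 180 (1 × 10^7 cells) implanted into ICR mice, six animals per group. Five daily ip injections in saline (days 1–5). Sacrificed day 7. T/C % computed from total packed cell volume (ascites volume × PCV) vs controls. Grades: 100-66 = -, 65-41 = +, 40-11 = ++, 10-0 = +++.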

[2] = Antitumor activity against mouse S180A allografted in ICR mouse assessed as tumor growth at 50 mg/kg, ip qd for 5 days measured on day 7 relative to control; format: functional; details: route intraperitoneal; how it was run: as §1
[3] = test system: Mus musculus; experiment: Toxicity in ICR mouse allografted with mouse S180A assessed as mortality at 25 mg/kg, ip qd for 5 days; format: organism-based; parameters: dose 25 mg/kg, route intraperitoneal; details: in vivo, 120 h
How it was run: (§2)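 Ascites Sarcoma 180 (1 × 10^7 cells) implanted into ICR mice, six per group; compound in saline ip once daily days 1-5; sacrifice on day 7; total packed cell volume (ascites volume × PCV) compared with controls as T/C %; mortality recorded.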

[4] = test system: Mus musculus; experiment: Toxicity in ICR mouse allografted with mouse S180A assessed as mortality at 50 mg/kg, ip qd for 5 days; format: organism-based; parameters: dose 50 mg/kg, route intraperitoneal; details: in vivo, 120 h; how it was run: as §2
[5] = test system: L1210; experiment: Antitumor activity against mouse L1210 cells allografted in BDF1 mouse assessed as increase in host lifespan at 50 mg/kg, ip qd for 5 days relative to control; format: functional; details: 120 h, route intraperitoneal
How it was run: (§3)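 L1210 (1 × 10^5 cells) implanted into BDF1 mice, six per group; compound in saline ip once daily days 1-5; effect read as % increase in life span, ILS = [(treated life span/control life span) − 1] × 100.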

[6] = test system: L1210; experiment: Antitumor activity against mouse L1210 cells allografted in BDF1 mouse assessed as increase in host lifespan at 100 mg/kg, ip qd for 5 days relative to control; format: functional; details: 120 h, route intraperitoneal; how it was run: as §3
[7] = test system: L1210; experiment: Antitumor activity against mouse L1210 cells allografted in BDF1 mouse assessed as increase in host lifespan at 200 mg/kg, ip qd for 5 days relative to control; format: functional; details: 120 h, route intraperitoneal; how it was run: as §3
[8] = test system: Mus musculus; experiment: Toxicity in BDF1 mouse allografted with mouse L1210 cells assessed as mortality at 50 mg/kg, ip qd for 5 days; format: organism-based; parameters: dose 50 mg/kg, route intraperitoneal; details: in vivo, 120 h; how it was run: as §3
[9] = test system: Mus musculus; experiment: Toxicity in BDF1 mouse allografted with mouse L1210 cells assessed as mortality at 100 mg/kg, ip qd for 5 days; format: organism-based; parameters: dose 100 mg/kg, route intraperitoneal; details: in vivo, 120 h; how it was run: as §3
[10] = test system: Mus musculus; experiment: Toxicity in BDF1 mouse allografted with mouse L1210 cells assessed as mortality at 200 mg/kg, ip qd for 5 days; format: organism-based; parameters: dose 200 mg/kg, route intraperitoneal; details: in vivo, 120 h; how it was run: as §3
[11] = test system: Rattus norvegicus; experiment: Diabetogenic activity in Wistar rat assessed as increase in blood sugar level at 65 mg/kg, iv administered as single dose by glucose oxidase method; format: ADME, organism-based; parameters: dose 65 mg/kg, route intravenous; details: in vivo
How it was run: (§4)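 Male Wistar rats, about 200 g, five per group, fasted 16 h. Single iv dose into the femoral vein in physiological saline, equimolar across compounds. Caudal-vein blood sampled at set times over 24 h. Sugar measured by glucose oxidase.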

[12] = test system: Rattus norvegicus; experiment: Diabetogenic activity in Wistar rat assessed as increase in blood sugar level at 20 mg/kg, ip qd for 1 month measured 24 hrs last drug dosage by glucose oxidase method; format: ADME, organism-based; parameters: dose 20 mg/kg, route intraperitoneal; details: in vivo
How it was run: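 Male Wistar rats, about 150 g, five per group. Drug in physiological saline given ip qd on days 1–30. Blood drawn 24 h after the last dose. Sugar measured by glucose oxidase.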

[13] = test system: Bacillus subtilis; experiment: Antibacterial activity against Bacillus subtilis ATCC 6633 assessed as growth inhibition after 18 hrs by broth dilution method; format: functional; details: ATCC 6633, 18 h
How it was run: (§5)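 Twofold serial dilutions in heart infusion broth. Inoculum was a 24-h heart infusion broth culture diluted 100-fold in physiological saline. Tubes incubated 30 °C for 18 h; the table footnote gives 32 °C for 24 h. MIC in µg/ml is the lowest level giving complete growth inhibition.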

[14] = test system: Escherichia coli; experiment: Antibacterial activity against Escherichia coli NIHJ JC-2 assessed as growth inhibition after 18 hrs by broth dilution method; format: functional; details: NIHJ JC-2, 18 h; how it was run: as §5
[15] = test system: Klebsiella pneumoniae; experiment: Antibacterial activity against Klebsiella pneumoniae ATCC 10031 assessed as growth inhibition after 18 hrs by broth dilution method; format: functional; details: ATCC 10031, 18 h; how it was run: as §5
[16] = test system: Proteus vulgaris; experiment: Antibacterial activity against Proteus vulgaris AHU 1469 assessed as growth inhibition after 18 hrs by broth dilution method; format: functional; details: AHU 1469, 18 h; how it was run: as §5
[17] = test system: Pseudomonas fluorescens; experiment: Antibacterial activity against Pseudomonas fluorescens NIHJ B-254 assessed as growth inhibition after 18 hrs by broth dilution method; format: functional; details: NIHJ B-254, 18 h; how it was run: as §5
[18] = test system: Salmonella typhi; experiment: Antibacterial activity against Salmonella typhi IFM 3020 assessed as growth inhibition after 18 hrs by broth dilution method; format: functional, Salmonella enterica subsp. enterica serovar Typhi; details: Salmonella enterica, IFM 3020, 18 h
How it was run: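 Twofold serial dilutions in heart infusion broth; inoculum from 24 h heart infusion broth culture diluted 100-fold in physiological saline; tubes incubated 30 °C for 18 h; MIC (µg/ml) = lowest level giving complete growth inhibition.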

[19] = test system: Micrococcus luteus; experiment: Antibacterial activity against Sarcina lutea ATCC 9341 assessed as growth inhibition after 18 hrs by broth dilution method; format: functional; details: ATCC 9341, 18 h; how it was run: as §5
[20] = test system: Shigella sonnei; experiment: Antibacterial activity against Shigella sonnei assessed as growth inhibition after 18 hrs by broth dilution method; format: functional; how it was run: as §5
[21] = test system: Staphylococcus aureus; experiment: Antibacterial activity against Staphylococcus aureus FDA 209P JC-1 assessed as growth inhibition after 18 hrs by broth dilution method; format: functional; details: FDA 209P JC-1, 18 h; how it was run: as §5
[22] = (§6) Acute toxicity in ip dosed JCL-ICR mouse assessed as animal death; format: organism-based; details: JCL-ICR, in vivo
How it was run: (§7)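 Groups of ten female JCL-ICR mice given single ip dose in physiological saline; deaths followed over 7 days; LD50 (and LD10) derived by Litchfield–Wilcoxon method.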

[23] = test system: Mus musculus; experiment: as §6; format: organism-based; details: in vivo; how it was run: as §7
[24] = Acute toxicity in iv dosed mouse; format: organism-based; details: in vivo
[25] = Acute toxicity in iv dosed dog; format: organism-based, Canis lupus familiaris; details: in vivo
[26] = Therapeutic index, ratio of LD10 for JCL-ICR mouse to ED90 for mouse S180A cells allografted in ICR mouse; details: read-out: TI
[27] = test system: Mus musculus; experiment: Toxicity in ip dosed BDF1 mouse allografted with mouse L1210 cells assessed as optimal dose required for mortality administered qd for 5 days; format: organism-based; details: in vivo, 120 h
[28] = Antitumor activity against mouse S180A cells allografted in ip dosed ICR mouse administered qd for 5 days; format: functional; details: 120 h; how it was run: as §1
[29] = test system: L1210; experiment: Antitumor activity against mouse L1210 cells allografted in ip dosed BDF1 mouse assessed as 30% increase in host lifespan administered for qd for 5 days; format: functional
[30] = test system: L1210; experiment: Antitumor activity against mouse L1210 cells allografted in BDF1 mouse assessed as increase in host lifespan at 125 mg/kg, ip qd for 5 days relative to control; format: functional; details: 120 h, route intraperitoneal; how it was run: as §3
[31] = test system: Mus musculus; experiment: Toxicity in BDF1 mouse allografted with mouse L1210 cells assessed as mortality at 125 mg/kg, ip qd for 5 days; format: organism-based; parameters: dose 125 mg/kg, route intraperitoneal; details: in vivo, 120 h; how it was run: as §3
[32] = test system: Enterococcus faecalis; experiment: Antibacterial activity against Streptococcus faecalis ATCC 10541 assessed as growth inhibition after 18 hrs by broth dilution method; format: functional; details: ATCC 10541, 18 h; how it was run: as §5
[33] = test system: Mus musculus; experiment: Ratio of compound LD10 to streptozotocin LD10 for JCL-ICR mouse; format: ADME, organism-based; details: in vivo
[34] = Ratio of compound LD50 to streptozotocin LD50 for JCL-ICR mouse; format: ADME, organism-based; details: in vivo
[35] = test system: Rattus norvegicus; experiment: Diabetogenic activity in iv dosed Wistar rat assessed as increase in blood sugar level administered as single dose by glucose oxidase method; format: ADME, organism-based; details: in vivo; how it was run: as §4

| SMILES | T/C [2] [%] | Activity [4] | MIC [13] [µg/mL] | MIC [14] [µg/mL] | MIC [15] [µg/mL] | MIC [16] [µg/mL] | MIC [17] [µg/mL] | MIC [18] [µg/mL] | MIC [19] [µg/mL] | MIC [20] [µg/mL] | MIC [21] [µg/mL] | LD50 [22] [mg/kg] | LD10 [23] [mg/kg] | also measured |
| --- | --- | --- | --- | --- | --- | --- | --- | --- | --- | --- | --- | --- | --- | --- |
| CN(N=O)C(=O)N[C@@H](C=O)[C@@H](O)[C@H](O)[C@H](O)CO [STREPTOZOCIN] | 26 | Non-toxic | 12.5 (≈ 47.1 µM) | 12.5 (≈ 47.1 µM) | > 200 | 0.4 (≈ 1.51 µM) | 6.3 (≈ 23.8 µM) | > 200 | > 200 | > 200 | 1.6 (≈ 6.03 µM) | 360 | 235 | T/C [1]: 40%; Activity [3]: Non-toxic; ILS at 50 mg/kg [5]: 44%; ILS at 100 mg/kg [6]: 76%; ILS at 200 mg/kg [7]: 0%; Activity [8]: Non-toxic; Activity [9]: Non-toxic; Activity [10]: Non-toxic; Activity [11]: Toxic; Activity [12]: Toxic; LD50 [24]: 275 mg/kg; LD50 [25]: 50 mg/kg; selectivity ratio [26]: 2.6; Activity [27]: 100 mg/kg/day; ED90 [28]: 90 mg/kg/day; Activity [29]: 23 mg/kg/day |
| CCO[C@H]1O[C@H](CO)[C@@H](O)[C@H](O)[C@H]1NC(=O)N(C)N=O | 38 | Non-toxic | > 1000 | > 1000 | > 1000 | > 1000 | > 1000 | > 1000 | > 1000 | > 1000 | > 1000 | 2050 | 2000 | ILS at 125 mg/kg [30]: 64%; Activity [31]: Non-toxic; MIC [32]: > 1000 µg/mL; Ratio [33]: 2; selectivity ratio [34]: 2; Activity [35]: Non-toxic |

From ChEMBL document CHEMBL3272319, “Alkyl streptozotocin analogues with improved biological activities” (J Med Chem, 1976)
